Experimental findings from PubChem BioAssay AID624177 (Southern Research Specialized Biocontainment Screening …, 2012) are described below.

Calls of active or inactive are those of the source.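 How the source made its calls: active means inhibition of 30% or more at any tested concentration; inactive means the rest.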

Usually IC50 stands for the concentration that gives 50% inhibition.

The target of one test is M18 aspartyl aminopeptidase (Plasmodium falciparum). As to the kind of experiment: PfM18AAP aspartyl aminopeptidase inhibitors, dose response, biochemical, QFRET fluorogenic substrate, set 2 (AID 624177). As to conditions: recombinant PfM18AAP, H-Glu-NHMec fluorogenic substrate cleavage. In outline:
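Test system: recombinant PFM18AAP enzyme; quantity: enzyme at 5 µg/mL final; times: 90 min reaction, room temperature; replication: triplicate; controls: no-enzyme background control; medium: pH 7.5 Tris, 2 mM CoCl2, 2% DMSO; compound dosing: 10 concentrations, 1:2 steps, 100–0.2 µM; reagent: fluorogenic H-Glu-NHMec peptide substrate at 0.1 mM final; signal: fluorescence at 370/460 nm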
Turning to `CCN(CCc1ccc(O)c(O)c1)c1c2ccccc2nc2ccccc12`, the IC50 is 16.9 µM. Same read-out and setting: the same measure for `Oc1ccc(CCCNc2c3c(nc4ccccc24)CCCC3)cc1O`: 10.8 µM. Still for that read-out and setting: the same measure for `CN(CCc1ccc(O)c(O)c1)c1ncnc2ccccc12`: 7.69 µM; for `CC(C)(CNc1ccnc2ccccc12)c1ccc(O)c(O)c1`: 47.6 µM; for `Oc1ccc(C2CCN(c3ccnc4ccccc34)C2)cc1O` (centres undefined): 6.55 µM. For `CN(CCc1ccc(O)c(O)c1)c1c2ccccc2nc2ccccc12`, the 50% inhibitory concentration (IC50) is 30 µM. On the same count and under the same terms, the same measure for `Oc1ccc(CCNc2ccnc3cc(Cl)ccc23)cc1O`: 14.8 µM; for `Oc1ccc(C2CCN(c3ccnc4ccccc34)CC2)cc1O`: 4.6 µM; for `Oc1ccc(CCNc2ccnc3c(F)cccc23)cc1O`: 9.8 µM. On to `Cc1cccc2c(N(C)CCc3ccc(O)c(O)c3)ccnc12`, for which the half-maximal inhibitory concentration (IC50) was 11.9 µM. Same read-out and setting: the same measure for `Oc1ccc(C2CCCN(c3ccnc4ccccc34)C2)cc1O` (centres undefined): 7.32 µM; for `CN(CCc1ccc(O)c(O)c1)c1ccnc2cc(Cl)ccc12`: 8.46 µM. For `CN(CCCc1ccc(O)c(O)c1)c1ccnc2ccccc12`, the IC50 is 10.3 µM. The same measure, in the same setting: the same measure for `Cc1cccc2c(NCCc3ccc(O)c(O)c3)ccnc12`: 14.5 µM. Same read-out and setting: the same measure for `CC(Cc1ccc(O)c(O)c1)Nc1ccnc2ccccc12` (centres undefined): 16.6 µM; for `Oc1cccc(CCNc2ccnc3ccccc23)c1O`: 16.5 µM; for `CN(CCc1ccc(O)c(O)c1)c1ccnc2c(F)cccc12`: 8.76 µM. On to `CN(CCCc1ccc(O)c(O)c1)c1c2ccccc2nc2ccccc12`, for which the 50% inhibitory concentration (IC50) was 40.1 µM. On the same count and under the same terms, the same measure for `Cc1cc(N(C)CCc2ccc(O)c(O)c2)c2ccccc2n1`: 11.9 µM.

The same test, now with this note: recombinant PfM18AAP, H-Glu-NHMec fluorogenic substrate cleavage; at 100 µM (top of the series).
On to `COc1ccc(CCNc2ncnc3ccccc23)cc1OC`, for which the inhibition entry is “inactive”. The same measure, in the same setting: the same measure for `COc1ccc(CCNc2ccnc3cc(Cl)ccc23)cc1OC`: “inactive”; for `COc1cc(Br)c(CCNc2c3c(nc4ccccc24)CCCC3)cc1OC`: “inactive”; for `CCOc1ccc2nccc(NCCc3ccc(OC)c(OC)c3)c2c1`: “inactive”. Same read-out and setting: the same measure for `COc1ccc(C2CCN(c3ccnc4ccccc34)C2)cc1OC` (centres undefined): “inactive”; for `COc1ccc(CCN(C)c2ncnc3ccccc23)cc1OC`: “inactive”.

On to `COc1ccc(CCCN(C)c2c3ccccc3nc3ccccc23)cc1OC`, for which the inhibition result was “inactive”. On the same count and under the same terms, the same measure for `CCN(CCc1ccc(OC)c(OC)c1)c1c2ccccc2nc2ccccc12`: “inactive”; for `COc1ccc(CCNc2c3c(nc4ccc(C)cc24)CCCC3)cc1OC`: “inactive”. On the same count and under the same terms, the same measure for `COc1cc(Br)c(CCNc2c3ccccc3nc3ccccc23)cc1OC`: “inactive”. `COc1ccc(CCNc2ccnc3c(F)cccc23)cc1OC`: the inhibition result is “inactive”. On the same count and under the same terms, the same measure for `COc1ccc(CCN(C)c2c3ccccc3nc3ccccc23)cc1OC`: “inactive”. On the same count and under the same terms, the same measure for `COc1ccc(CCN(C)c2ccnc3c(C)cccc23)cc1OC`: “inactive”; for `COc1ccc(CCNC(=O)c2cc(C)ccc2N)cc1OC`: “inactive”.

In the case of `COc1ccc(CCN(C)c2ccnc3c(F)cccc23)cc1OC`, the inhibition entry is “inactive”. Same read-out and setting: the same measure for `Clc1c2c(nc3ccccc13)CCCC2`: “inactive”; for `COc1ccc(CCCNc2c3c(nc4ccccc24)CCCC3)cc1OC`: “inactive”; for `COc1ccc(CCNc2cc(C)nc3ccccc23)cc1OC`: “inactive”. Same read-out and setting: the same measure for `Nc1c2ccccc2nc2ccccc12`: “inactive”; for `COc1cc(Br)c(CCNc2ccnc3ccccc23)cc1OC`: “inactive”; for `COc1ccc(CCN(C)c2ccnc3cc(Cl)ccc23)cc1OC`: “inactive”. Consider `CCOc1ccc2nccc(N(C)CCc3ccc(OC)c(OC)c3)c2c1`, for which the inhibition result was “inactive”. Turning to `COc1ccc(CCNc2ccnc3c(C)cccc23)cc1OC`, the inhibition entry is “inactive”.

As to `COc1ccc(C2CCN(c3ccnc4ccccc34)CC2)cc1OC`, the inhibition result is “inactive”.

For `COc1ccc(CCN(C)c2cc(C)nc3ccccc23)cc1OC`, the inhibition entry is “inactive”.
